{"source": "ChEMBL document CHEMBL4270573", "about": "“Novel nicotinoyl pyrazoline derivates bearing N-methyl indole moiety as antitumor agents: Design, synthesis and evaluation” (Eur J Med Chem, 2018)", "key": {"[1]": {"tested_on": "HepG2", "assay": "Cell cycle arrest in human HepG2 cells assessed as accumulation at G2/M phase after 6 to 24 hrs by propidium iodide staining based flow cytometric analysis", "type": "functional", "outline": "(§1)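 HepG2 and HeLa cells were exposed to 0, 0.020, 0.040, 0.060, 0.080 or 0.10 µM for 6, 12 or 24 h. DNA content was stained with propidium iodide and analysed by flow cytometry to give the percentage of cells in G0/G1, S and G2/M phases; sub-G1 cells were also recorded.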"}, "[2]": {"tested_on": "HeLa", "assay": "Antitumor activity against human HeLa cells xenografted in nude mouse assessed as relative tumor growth inhibition at 10 mg/kg, ip after 14 days (reference value: 59.92%)", "type": "functional", "settings": "336 h, read-out: TGI"}, "[3]": {"tested_on": "HeLa", "assay": "Induction of apoptosis in human HeLa cells assessed as late apoptotic cells at 0.060 uM after 24 hrs by Annexin V-FITC/propidium iodide staining based flow cytometric analysis (reference value: 4.98%)", "type": "functional", "outline": "(§2)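 HepG2 and HeLa cells were exposed to 0, 0.02, 0.040, 0.060, 0.080 and 0.10 µM for 6, 12 and 24 h. Cells were double-stained with Annexin V-FITC/PI and read by flow cytometry. Apoptotic rate was the percentage of FITC-positive cells, counting early plus late apoptotic.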"}, "[4]": {"tested_on": "HeLa", "assay": "Antitumor activity against human HeLa cells xenografted in nude mouse assessed as tumor volume at 20 mg/kg, ip after 14 days (reference value: 2292.17 mm3)", "type": "functional"}, "[5]": {"tested_on": "HeLa", "assay": "Cell cycle arrest in human HeLa cells assessed as accumulation at S phase at 0.080 uM after 24 hrs by propidium iodide staining based flow cytometric analysis (reference value: 17.46%)", "type": "functional", "outline": "as §1"}, "[6]": {"tested_on": "A549", "assay": "Growth inhibition of human A549 cells after 48 hrs by MTT assay", "type": "functional", "settings": "A549, 48 h", "outline": "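Proliferation read-out; GI50 taken as the concentration giving 50% reduction of cancer cell proliferation.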"}, "[7]": {"tested_on": "HeLa", "assay": "Cell cycle arrest in human HeLa cells assessed as accumulation at S phase at 0.10 uM after 24 hrs by propidium iodide staining based flow cytometric analysis (reference value: 17.46%)", "type": "functional", "outline": "as §1"}, "[8]": {"tested_on": "Mus musculus", "assay": "Toxicity in nude mouse xenografted with human HeLa cells assessed as change in mouse kidney weight at 10 to 20 mg/kg, ip after 14 days", "type": "organism-based", "settings": "in vivo, 336 h"}, "[9]": {"tested_on": "HepG2", "assay": "Cell cycle arrest in human HepG2 cells assessed as accumulation at G0/G1 phase at 0.080 uM after 24 hrs by propidium iodide staining based flow cytometric analysis (reference value: 55.63%)", "type": "functional", "outline": "as §1"}, "[10]": {"tested_on": "HepG2", "assay": "Induction of apoptosis in human HepG2 cells assessed as late apoptotic cells at 0.060 uM after 24 hrs by Annexin V-FITC/propidium iodide staining based flow cytometric analysis (reference value: 2.93%)", "type": "functional", "outline": "as §2"}}}
{"smiles": "COc1cccc(C2=NN(C(=O)c3ccc(C)nc3)C(c3cn(C)c4ccc(OC)cc34)C2)c1", "note": "(stereo not given)", "values": [{"measurement": "Activity", "setting": "[1]", "value": "Dose-dependent effect"}, {"measurement": "inhibition in vivo at 10 mg/kg", "setting": "[2]", "value": 47.1, "unit": "%"}, {"measurement": "Activity", "setting": "[3]", "value": 6.49, "unit": "%"}, {"measurement": "Activity", "setting": "[4]", "value": 881.93, "unit": "mm3"}, {"measurement": "Activity", "setting": "[5]", "value": 9.17, "unit": "%"}, {"measurement": "GI50", "setting": "[6]", "value": 590, "unit": "nM"}, {"measurement": "Activity", "setting": "[7]", "value": 17.88, "unit": "%"}, {"measurement": "Activity", "setting": "[8]", "value": "Non-Toxic"}, {"measurement": "Activity", "setting": "[9]", "value": 7.81, "unit": "%"}, {"measurement": "Activity", "setting": "[10]", "value": 4.9, "unit": "%"}]}
